≈ marks a conversion by molar mass, not a printed value. Calls of active or inactive are those of the source. The rule behind the calls is not given here.
Experiments:
[1] = Toxicity in mouse RAW264.7 cells assessed as cell viability at 10 uM by MTT assay; type: cell-based; details: read-out: Activity
[2] = tested on: RAW264.7; assay: Inhibition of LPS-induced nitric oxide production in mouse RAW264.7 cells incubated for 24 hrs by Griess reagent based assay; type: functional, cell-based
Outline: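 RAW 264.7 cells were seeded at 5.0 × 10^5 cells/mL and held 24 h at 37 °C, 5% CO2. Medium was discarded and cells were stimulated with 1 μg/mL LPS with or without compound for 24 h at 37 °C. Supernatant was mixed 1:1 with Griess reagent for 10 min at room temperature. Absorbance was read at 570 nm against a sodium nitrite calibration curve, giving IC50.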

[3] = tested on: Streptococcus mutans; assay: Antibacterial activity against Streptococcus mutans by CLSI protocol based method; type: functional
Outline: (§1)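 Strains came from the Microbiological Resources Center, Bangkok, Thailand. Antibacterial testing followed Clinical and Laboratory Standards Institute recommendations.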

[4] = tested on: Micrococcus luteus; assay: Antibacterial activity against Micrococcus luteus by CLSI protocol based method; type: functional; outline: as §1
[5] = tested on: Micrococcus luteus; assay: Antibacterial activity against Micrococcus luteus at >128 ug/ml by CLSI protocol based method; type: functional, organism-based; outline: as §1
[6] = tested on: Staphylococcus aureus; assay: Antibacterial activity against Staphylococcus aureus by CLSI protocol based method; type: functional; outline: as §1
[7] = tested on: Escherichia coli; assay: Antibacterial activity against Escherichia coli at >128 ug/ml by CLSI protocol based method; type: functional, organism-based; outline: as §1
[8] = tested on: Pseudomonas aeruginosa; assay: Antibacterial activity against Pseudomonas aeruginosa by CLSI protocol based method; type: functional; outline: as §1
[9] = tested on: Shigella flexneri; assay: Antibacterial activity against Shigella flexneri by CLSI protocol based method; type: functional; outline: as §1
[10] = tested on: Streptococcus mutans; assay: Antibacterial activity against Streptococcus mutans at >128 ug/ml by CLSI protocol based method; type: functional, organism-based; outline: as §1
[11] = tested on: Staphylococcus epidermidis; assay: Antibacterial activity against Staphylococcus epidermidis by CLSI protocol based method; type: functional; outline: as §1
[12] = tested on: Bacillus cereus; assay: Antibacterial activity against Bacillus cereus at >128 ug/ml by CLSI protocol based method; type: functional, organism-based; outline: as §1
[13] = tested on: Pseudomonas aeruginosa; assay: Antibacterial activity against Pseudomonas aeruginosa at >128 ug/ml by CLSI protocol based method; type: functional, organism-based; outline: as §1
[14] = tested on: Bacillus cereus; assay: Antibacterial activity against Bacillus cereus by CLSI protocol based method; type: functional; outline: as §1
[15] = tested on: Escherichia coli; assay: Antibacterial activity against Escherichia coli by CLSI protocol based method; type: functional; outline: as §1
[16] = tested on: Shigella flexneri; assay: Antibacterial activity against Shigella flexneri at >128 ug/ml by CLSI protocol based method; type: functional, organism-based; outline: as §1
[17] = Mus musculus, RAW264.7, 24 h, read-out: IC50

For CC(C)=CCC1=C(O)c2c(occ(-c3ccc(O)cc3O)c2=O)C(CC=C(C)C)(CC=C(C)C)C1=O, the viability at 10 µM [1] was 75.5% and the IC50 ([2]; raw264.7) was “Not Active”.
For CC(C)=CCc1c2c(c(O)c3c(=O)c(-c4ccc(O)cc4O)coc13)C=CC(C)(C)O2, the viability at 10 µM [1] was 75.5% and the IC50 ([2]; raw264.7) was “Not Active”.
In the case of CC(C)=CCOc1ccc(-c2coc3cc(OCC=C(C)C)cc(O)c3c2=O)cc1, the viability at 10 µM [1] is reported as 72.2%, the MIC [3] is reported as “inactive” and the MIC [4] is reported as “inactive”. For the same molecule, the Activity [5] was “inactive”, the MIC [6] was 128 µg/mL (≈ 315 µM) and the Activity [7] was “inactive”. The MIC [8] was “inactive”, the IC50 ([2]; raw264.7) was “Not Active” and the MIC [9] was 128 µg/mL (≈ 315 µM). For the same molecule, the Activity [10] was “inactive”, the MIC [11] was 128 µg/mL (≈ 315 µM) and the Activity [12] was “inactive”. For the same molecule, the Activity [13] was “inactive”, the MIC [14] was “inactive” and the MIC [15] was “inactive”.
For CC(C)=CCc1c2c(c(O)c3c(=O)c4c(oc5cc(O)ccc54)oc13)C=CC(C)(C)O2, the viability at 10 µM [1] was 79.2%, the MIC [3] was “inactive” and the MIC [4] was “inactive”. For the same molecule, the Activity [5] was “inactive”, the MIC [6] was 128 µg/mL (≈ 306 µM) and the Activity [7] was “inactive”. For the same molecule, the MIC [8] was “inactive”, the IC50 ([2]; raw264.7) was “Not Active” and the MIC [9] was 128 µg/mL (≈ 306 µM). The Activity [10] was “inactive”, the MIC [11] was 128 µg/mL (≈ 306 µM) and the Activity [13] was “inactive”. For the same molecule, the MIC [14] was 128 µg/mL (≈ 306 µM) and the MIC [15] was “inactive”.
In the case of GENTAMICIN, the MIC [15] is reported as 0.25 µg/mL.
With CC1(C)C=Cc2c(c(CCO)c3occ(-c4ccc(O)c(O)c4)c(=O)c3c2O)O1 the viability at 10 µM [1] was 68.2%, the MIC [3] was 128 µg/mL (≈ 323 µM) and the MIC [4] was 32 µg/mL (≈ 80.7 µM). For the same molecule, the Activity [16] was “inactive”, the MIC [8] was “inactive” and the IC50 ([2]; raw264.7) was “Not Active”. For the same molecule, the MIC [9] was “inactive”, the MIC [11] was 128 µg/mL (≈ 323 µM) and the Activity [13] was “inactive”. The MIC [15] was 128 µg/mL (≈ 323 µM).
With COc1ccc2c(c1)c(CC(=O)O)c(C)n2C(=O)c1ccc(Cl)cc1 [INDOMETHACIN] the IC50 [2, 17] was 62.9 µM.
CC(C)=CCc1c2c(c(O)c3c(=O)c(-c4ccc(O)cc4)coc13)C=CC(C)(C)O2 [WARANGALONE] gave a viability at 10 µM [1] of 86.5% and an IC50 [2, 17] of 8.5 µM.
For C=CC(C)(C)c1cc(-c2coc3cc4c(c(O)c3c2=O)C=CC(C)(C)O4)ccc1O, the viability at 10 µM [1] was 61.1%, the MIC [3] was 128 µg/mL (≈ 316 µM) and the MIC [4] was 64 µg/mL (≈ 158 µM). The MIC [6] was 64 µg/mL (≈ 158 µM), the Activity [7] was “inactive” and the MIC [8] was “inactive”. For the same molecule, the IC50 ([2]; raw264.7) was “Not Active”, the MIC [9] was 128 µg/mL (≈ 316 µM) and the MIC [11] was 128 µg/mL (≈ 316 µM). The Activity [13] was “inactive”, the MIC [14] was 64 µg/mL (≈ 158 µM) and the MIC [15] was “inactive”.
For COc1cc(-c2coc3cc4c(c(O)c3c2=O)C=CC(C)(C)O4)c(OC)cc1OCC=C(C)C, the viability at 10 µM [1] was 60.1%, the MIC [3] was “inactive” and the MIC [4] was “inactive”. The Activity [5] was “inactive”, the MIC [6] was 128 µg/mL (≈ 276 µM) and the Activity [7] was “inactive”. For the same molecule, the MIC [8] was “inactive”, the IC50 ([2]; raw264.7) was “Not Active” and the MIC [9] was 128 µg/mL (≈ 276 µM). The Activity [10] was “inactive”, the MIC [11] was 128 µg/mL (≈ 276 µM) and the Activity [12] was “inactive”. The Activity [13] was “inactive”, the MIC [14] was “inactive” and the MIC [15] was “inactive”.
